Results as given in ChEMBL document CHEMBL2062426 (J Med Chem, 2012).
pIC50: −log10 of the molar value. One block for each molecule: values may come before it.

Columns and labels:
Neutrophil collagenase = Neutrophil collagenase (Homo sapiens, UniProt P22894); experiment: Inhibition of MMP8 using (7-methoxycoumarin-4-yl)acetyl-Pro-Leu-Gly-Leu-(3-(2,4-dinitrophenyl)-L-2,3-diaminopropionyl)Ala-Arg-NH2 as substrate incubated for 30 mins prior to substrate addition measured for 10 mins by fluorometry
Method in brief: (§1)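 Activated MMP-8 or MMP-9 (2 nM) was preincubated with inhibitor (10 pM–1 mM) in 50 mM Tris-HCl pH 7.5 with 0.2 M NaCl, 5 mM CaCl2, 20 μM ZnSO4 and 0.05% Brij 35 at 37 °C for 30 min. Fluorogenic substrate (10 μL of 50 μM into 90 μL) was then added. Rates from the first 10 min were plotted against inhibitor concentration, and values are the mean of three experiments.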

[1] = biological target: Matrix metalloproteinase-9 (Homo sapiens, UniProt P14780); experiment: Inhibition of MMP9 using (7-methoxycoumarin-4-yl)acetyl-Pro-Leu-Gly-Leu-(3-(2,4-dinitrophenyl)-L-2,3-diaminopropionyl)Ala-Arg-NH2 as substrate incubated for 30 mins prior to substrate addition measured for 10 mins by fluorometry; method in brief: as §1
Collagenase 3 = Collagenase 3 (Homo sapiens, UniProt P45452); experiment: Inhibition of MMP13 using (7-methoxycoumarin-4-yl)acetyl-Pro-Leu-Gly-Leu-(3-(2,4-dinitrophenyl)-L-2,3-diaminopropionyl)Ala-Arg-NH2 as substrate incubated for 30 mins prior to substrate addition measured for 10 mins by fluorometry
[2] = biological target: 72 kDa type IV collagenase (Homo sapiens, UniProt P08253); experiment: Inhibition of MMP2 using (7-methoxycoumarin-4-yl)acetyl-Pro-Leu-Gly-Leu-(3-(2,4-dinitrophenyl)-L-2,3-diaminopropionyl)Ala-Arg-NH2 as substrate incubated for 30 mins prior to substrate addition measured for 10 mins by fluorometry
[3] = Octanol-water partition coefficient, log D of the compound after 1 min by gamma-counting at pH 7.4; format: physicochemical
Method in brief: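 About 20 kBq of tracer was shaken for 1 min at room temperature in 0.5 mL PBS pH 7.4 with 0.5 mL 1-octanol, then centrifuged (3000 rpm, 2 min). Triplicate 100 μL samples of each phase were γ-counted. log D7.4 is log(cpm octanol/cpm PBS), from two independent experiments in triplicate, given as mean ± SD.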

Serum [4] = experiment: Metabolic stability in human serum at 5 MBq up to 120 mins by radio-HPLC analysis; format: ADME, cell-free; details: 2 h
Method in brief: (§2)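 The PBS-formulated 18F tracer (20 μL, 5 MBq) was added to 200 μL human serum and incubated at 37 °C. Samples of 20 μL were taken at 10, 20, 30, 60, 90 and 120 min, quenched in methanol/CH2Cl2 1:1 and centrifuged 2 min. The organic layer was analysed by radio-HPLC (C18; 30% CH3CN/0.1% TFA for 15 min, then gradient).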

Serum [5] = experiment: Drug metabolism in human serum at 5 MBq up to 120 mins by radio-HPLC analysis; format: ADME, cell-free; details: 2 h; method in brief: as §2
Serum [6] = experiment: Drug metabolism in mouse serum at 5 MBq up to 120 mins by radio-HPLC analysis; format: ADME, cell-free; details: 2 h
Method in brief: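 Serum stability was repeated in mouse blood serum at 37 °C, with analysis by radio-HPLC.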

Kidney [7] = experiment: Tmax in C57/Bl6 mouse kidney at 250 kBq/g bodyweight, iv administered as bolus dose by PET scanning; format: ADME, organism-based; details: in vivo
Method in brief: (§3)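 Adult C57/Bl6 mice given the 18F tracer by intravenous injection. List-mode PET data acquired for 120 min on a high-resolution small-animal scanner and reconstructed into dynamic frames iteratively. Organ volumes of interest were drawn on co-registered CT. Uptake is counts per mL in the VOI divided by total counts in the mouse ×100 (% ID/mL).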

Kidney [8] = experiment: Half life in C57/Bl6 mouse kidney at 250 kBq/g bodyweight, iv administered as bolus dose by PET scanning; format: ADME, organism-based; details: in vivo; method in brief: as §3
Liver [9] = experiment: Tmax in C57/Bl6 mouse liver at 250 kBq/g bodyweight, iv administered as bolus dose by PET scanning; format: ADME, organism-based; details: in vivo; method in brief: as §3
Liver [10] = experiment: Half life in C57/Bl6 mouse liver at 250 kBq/g bodyweight, iv administered as bolus dose by PET scanning; format: ADME, organism-based; details: in vivo; method in brief: as §3
Mus musculus = experiment: Drug metabolism in C57/Bl6 mouse assessed as defluorination at 250 kBq/g bodyweight, iv administered as bolus dose up to 120 mins by PET scanning; format: ADME, organism-based; details: in vivo, 2 h; method in brief: as §3
Brain = experiment: Drug uptake in C57/Bl6 mouse brain at 250 kBq/g bodyweight, iv administered as bolus dose up to 120 mins by PET scanning; format: ADME, organism-based; details: in vivo, 2 h; method in brief: as §3
[11] = Drug uptake in C57/Bl6 mouse myocardium at 250 kBq/g bodyweight, iv administered as bolus dose up to 120 mins by PET scanning; format: ADME, organism-based; details: in vivo, 2 h; method in brief: as §3
Lung = experiment: Drug uptake in C57/Bl6 mouse lungs at 250 kBq/g bodyweight, iv administered as bolus dose up to 120 mins by PET scanning; format: ADME, organism-based; details: in vivo, 2 h; method in brief: as §3
Muscle tissue [12] = experiment: Drug uptake in C57/Bl6 mouse muscle at 250 kBq/g bodyweight, iv administered as bolus dose up to 120 mins by PET scanning; format: ADME, organism-based; details: in vivo, 2 h; method in brief: as §3
[13] = Metabolic stability in iv dosed ICR CD1 mouse muscle assessed as compound remaining after 30 mins by gamma-counting based HPLC analysis; format: ADME, organism-based, Muscle tissue; details: read-out: Stability
Method in brief: (§4)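 Three 10-month-old female ICR (CD1) mice received about 11.1 MBq tracer by tail vein and were killed 30 min pi. Plasma was taken from blood by centrifugation, and urine was collected. Muscle, kidney and liver were homogenized in 1% SDS/PBS and extracted with acetonitrile/acetic acid. Supernatants were γ-counted, %ID/g was computed against a dose aliquot, and samples were run on C18 radio-HPLC with an acetonitrile/water gradient in 0.05% TFA.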

Kidney [14] = experiment: Metabolic stability in iv dosed ICR CD1 mouse kidney assessed as compound remaining after 30 mins by gamma-counting based HPLC analysis; format: ADME, organism-based; details: in vivo, 0.5 h; method in brief: as §4
Liver [15] = experiment: Metabolic stability in iv dosed ICR CD1 mouse liver assessed as compound remaining after 30 mins by gamma-counting based HPLC analysis; format: ADME, organism-based; details: in vivo, 0.5 h; method in brief: as §4
Plasma [16] = experiment: Metabolic stability in iv dosed ICR CD1 mouse plasma assessed as compound remaining after 30 mins by gamma-counting based HPLC analysis; format: ADME, organism-based; details: in vivo, 0.5 h; method in brief: as §4
[17] = Metabolic stability in iv dosed ICR CD1 mouse urine assessed as compound remaining after 30 mins by gamma-counting based HPLC analysis; format: ADME, organism-based; details: in vivo, 0.5 h; method in brief: as §4
Muscle tissue [18] = experiment: Drug metabolism in iv dosed ICR CD1 mouse muscle assessed as radiometabolite 1 level after 30 mins by gamma-counting based HPLC analysis; format: ADME, organism-based; details: in vivo, 0.5 h; method in brief: as §4
Kidney [19] = experiment: Drug metabolism in iv dosed ICR CD1 mouse kidney assessed as radiometabolite 1 level after 30 mins by gamma-counting based HPLC analysis; format: ADME, organism-based; details: in vivo, 0.5 h; method in brief: as §4
Liver [20] = experiment: Drug metabolism in iv dosed ICR CD1 mouse liver assessed as radiometabolite 1 level after 30 mins by gamma-counting based HPLC analysis; format: ADME, organism-based; details: in vivo, 0.5 h; method in brief: as §4
Plasma [21] = experiment: Drug metabolism in iv dosed ICR CD1 mouse plasma assessed as radiometabolite 1 level after 30 mins by gamma-counting based HPLC analysis; format: ADME, organism-based; details: in vivo, 0.5 h; method in brief: as §4
[22] = Drug metabolism in iv dosed ICR CD1 mouse urine assessed as radiometabolite 1 level after 30 mins by gamma-counting based HPLC analysis; format: ADME, organism-based; details: in vivo, 0.5 h; method in brief: as §4
Muscle tissue [23] = experiment: Drug metabolism in iv dosed ICR CD1 mouse muscle assessed as radiometabolite 2 level after 30 mins by gamma-counting based HPLC analysis; format: ADME, organism-based; details: in vivo, 0.5 h; method in brief: as §4
Kidney [24] = experiment: Drug metabolism in iv dosed ICR CD1 mouse kidney assessed as radiometabolite 2 level after 30 mins by gamma-counting based HPLC analysis; format: ADME, organism-based; details: in vivo, 0.5 h; method in brief: as §4
Liver [25] = experiment: Drug metabolism in iv dosed ICR CD1 mouse liver assessed as radiometabolite 2 level after 30 mins by gamma-counting based HPLC analysis; format: ADME, organism-based; details: in vivo, 0.5 h; method in brief: as §4
Plasma [26] = experiment: Drug metabolism in iv dosed ICR CD1 mouse plasma assessed as radiometabolite 2 level after 30 mins by gamma-counting based HPLC analysis; format: ADME, organism-based; details: in vivo, 0.5 h; method in brief: as §4
[27] = Drug metabolism in iv dosed ICR CD1 mouse urine assessed as radiometabolite 2 level after 30 mins by gamma-counting based HPLC analysis; format: ADME, organism-based; details: in vivo, 0.5 h; method in brief: as §4
Muscle tissue [28] = experiment: Drug metabolism in iv dosed ICR CD1 mouse muscle assessed as radiometabolite 3 level after 30 mins by gamma-counting based HPLC analysis; format: ADME, organism-based; details: in vivo, 0.5 h; method in brief: as §4
Kidney [29] = experiment: Drug metabolism in iv dosed ICR CD1 mouse kidney assessed as radiometabolite 3 level after 30 mins by gamma-counting based HPLC analysis; format: ADME, organism-based; details: in vivo, 0.5 h; method in brief: as §4
Liver [30] = experiment: Drug metabolism in iv dosed ICR CD1 mouse liver assessed as radiometabolite 3 level after 30 mins by gamma-counting based HPLC analysis; format: ADME, organism-based; details: in vivo, 0.5 h; method in brief: as §4
Plasma [31] = experiment: Drug metabolism in iv dosed ICR CD1 mouse plasma assessed as radiometabolite 3 level after 30 mins by gamma-counting based HPLC analysis; format: ADME, organism-based; details: in vivo, 0.5 h; method in brief: as §4
[32] = Drug metabolism in iv dosed ICR CD1 mouse urine assessed as radiometabolite 3 level after 30 mins by gamma-counting based HPLC analysis; format: ADME, organism-based; details: in vivo, 0.5 h; method in brief: as §4
Muscle tissue [33] = experiment: Drug metabolism in iv dosed ICR CD1 mouse muscle assessed as radiometabolite 4 level after 30 mins by gamma-counting based HPLC analysis; format: ADME, organism-based; details: in vivo, 0.5 h; method in brief: as §4
Kidney [34] = experiment: Drug metabolism in iv dosed ICR CD1 mouse kidney assessed as radiometabolite 4 level after 30 mins by gamma-counting based HPLC analysis; format: ADME, organism-based; details: in vivo, 0.5 h; method in brief: as §4
Liver [35] = experiment: Drug metabolism in iv dosed ICR CD1 mouse liver assessed as radiometabolite 4 level after 30 mins by gamma-counting based HPLC analysis; format: ADME, organism-based; details: in vivo, 0.5 h; method in brief: as §4
Plasma [36] = experiment: Drug metabolism in iv dosed ICR CD1 mouse plasma assessed as radiometabolite 4 level after 30 mins by gamma-counting based HPLC analysis; format: ADME, organism-based; details: in vivo, 0.5 h; method in brief: as §4
[37] = Drug metabolism in iv dosed ICR CD1 mouse urine assessed as radiometabolite 4 level after 30 mins by gamma-counting based HPLC analysis; format: ADME, organism-based; details: in vivo, 0.5 h; method in brief: as §4

Chain of Matrix metalloproteinase-9 (P14780 whole entry): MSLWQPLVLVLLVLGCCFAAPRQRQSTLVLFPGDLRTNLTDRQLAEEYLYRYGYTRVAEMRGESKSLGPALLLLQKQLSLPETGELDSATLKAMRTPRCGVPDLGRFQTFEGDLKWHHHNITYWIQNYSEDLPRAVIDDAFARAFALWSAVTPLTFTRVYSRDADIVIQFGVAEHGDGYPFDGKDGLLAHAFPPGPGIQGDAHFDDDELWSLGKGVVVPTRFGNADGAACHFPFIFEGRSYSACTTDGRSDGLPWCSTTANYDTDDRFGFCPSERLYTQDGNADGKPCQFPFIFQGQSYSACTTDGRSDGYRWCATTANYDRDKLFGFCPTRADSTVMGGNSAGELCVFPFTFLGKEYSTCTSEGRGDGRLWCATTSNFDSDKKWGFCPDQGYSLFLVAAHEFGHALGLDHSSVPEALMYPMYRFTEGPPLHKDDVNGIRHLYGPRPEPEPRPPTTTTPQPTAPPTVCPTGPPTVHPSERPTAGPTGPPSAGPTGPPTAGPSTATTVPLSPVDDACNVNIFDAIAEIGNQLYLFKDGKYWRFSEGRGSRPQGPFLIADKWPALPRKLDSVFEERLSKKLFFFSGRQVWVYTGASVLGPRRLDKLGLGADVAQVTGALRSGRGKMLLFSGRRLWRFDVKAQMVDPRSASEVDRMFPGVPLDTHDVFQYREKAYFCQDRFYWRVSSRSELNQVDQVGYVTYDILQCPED
Chain of Neutrophil collagenase (P22894 whole entry): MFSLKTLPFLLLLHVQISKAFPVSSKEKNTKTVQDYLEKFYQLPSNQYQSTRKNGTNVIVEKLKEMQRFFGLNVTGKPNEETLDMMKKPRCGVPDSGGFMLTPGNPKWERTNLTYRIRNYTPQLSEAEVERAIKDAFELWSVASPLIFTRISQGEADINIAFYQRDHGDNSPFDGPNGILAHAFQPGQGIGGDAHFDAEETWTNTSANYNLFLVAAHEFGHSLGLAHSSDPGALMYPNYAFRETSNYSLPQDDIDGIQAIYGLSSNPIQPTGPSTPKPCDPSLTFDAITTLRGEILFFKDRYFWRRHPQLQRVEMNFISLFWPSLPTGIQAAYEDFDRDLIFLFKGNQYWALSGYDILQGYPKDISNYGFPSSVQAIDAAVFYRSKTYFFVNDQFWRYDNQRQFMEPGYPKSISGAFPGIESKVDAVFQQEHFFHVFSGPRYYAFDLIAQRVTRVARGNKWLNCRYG
Chain of 72 kDa type IV collagenase (P08253 whole entry): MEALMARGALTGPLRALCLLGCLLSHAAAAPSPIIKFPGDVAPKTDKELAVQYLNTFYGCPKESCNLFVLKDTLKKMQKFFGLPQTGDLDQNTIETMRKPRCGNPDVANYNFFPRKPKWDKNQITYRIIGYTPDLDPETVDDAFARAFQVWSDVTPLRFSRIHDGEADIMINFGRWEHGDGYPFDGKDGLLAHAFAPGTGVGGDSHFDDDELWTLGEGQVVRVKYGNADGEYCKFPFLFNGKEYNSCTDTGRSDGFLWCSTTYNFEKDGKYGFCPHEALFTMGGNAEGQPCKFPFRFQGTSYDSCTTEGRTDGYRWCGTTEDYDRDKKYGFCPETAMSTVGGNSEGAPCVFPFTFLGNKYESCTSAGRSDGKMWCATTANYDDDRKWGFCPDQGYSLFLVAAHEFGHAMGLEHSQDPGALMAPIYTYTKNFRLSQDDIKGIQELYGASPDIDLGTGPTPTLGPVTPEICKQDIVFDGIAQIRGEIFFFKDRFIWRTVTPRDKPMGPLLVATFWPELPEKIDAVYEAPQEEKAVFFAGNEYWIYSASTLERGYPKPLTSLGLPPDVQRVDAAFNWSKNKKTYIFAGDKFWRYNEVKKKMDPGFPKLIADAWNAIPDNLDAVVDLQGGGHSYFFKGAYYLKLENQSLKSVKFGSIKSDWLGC

- pIC50 (Neutrophil collagenase): 8.05
- pIC50 [1]: 9.05
- pIC50 (Collagenase 3): 8.22
- pIC50 [2]: 8.92
Structure (SMILES): COc1ccc(S(=O)(=O)N(Cc2cn(CCOCCOCCOCCN=[N+]=[N-])nn2)[C@@H](C(=O)NO)C(C)C)cc1

- logD at 1 min [3]: 0.6
- Stability (Serum [4]): Stable
- Drug metabolism (Serum [5]): Not Active
- Drug metabolism (Serum [6]): Not Active
- Tmax (Kidney [7]): 0.5 min
- t1/2 (Kidney [8]): 13 min
- Tmax (Liver [9]): 4 min
- t1/2 (Liver [10]): 18 min
- Drug metabolism (Mus musculus): Not Active
- Drug uptake (Brain): Not Active
- Drug uptake [11]: Not Active
- Drug uptake (Lung): Not Active
- Drug uptake (Muscle tissue [12]): Not Active
- tissue uptake at 0.5 h [13]: 0.21 %ID/g
- Stability (Kidney [14]): 4.6 % ID/g
- Stability (Liver [15]): 0.78 % ID/g
- Stability (Plasma [16]): 0.29 % ID/g
- Stability [17]: 27.86 % ID/g
- Drug metabolism (Muscle tissue [18]): 0 % ID/g
- Drug metabolism (Kidney [19]): 0.26 % ID/g
- Drug metabolism (Liver [20]): 0.12 % ID/g
- Drug metabolism (Plasma [21]): 0.17 % ID/g
- Drug metabolism [22]: 2.32 % ID/g
- Drug metabolism (Muscle tissue [23]): 0 % ID/g
- Drug metabolism (Kidney [24]): 0 % ID/g
- Drug metabolism (Liver [25]): 0 % ID/g
- Drug metabolism (Plasma [26]): 0 % ID/g
- Drug metabolism [27]: 0.33 % ID/g
- Drug metabolism (Muscle tissue [28]): 0 % ID/g
- Drug metabolism (Kidney [29]): 0.21 % ID/g
- Drug metabolism (Liver [30]): 1.32 % ID/g
- Drug metabolism (Plasma [31]): 0 % ID/g
- Drug metabolism [32]: 2.32 % ID/g
- Drug metabolism (Muscle tissue [33]): 0 % ID/g
- Drug metabolism (Kidney [34]): 0.1 % ID/g
- Drug metabolism (Liver [35]): 0.78 % ID/g
- Drug metabolism (Plasma [36]): 0 % ID/g
- Drug metabolism [37]: 0.33 % ID/g
Structure (SMILES): COc1ccc(S(=O)(=O)N(Cc2cn(CC[18F])nn2)[C@@H](C(=O)NO)C(C)C)cc1
